Test results reported in ChEMBL document CHEMBL1125929, “Octoclothepin enantiomers. A reinvestigation of their biochemical and pharmacological activity in relation to a new receptor-interaction model for dopamine D-2 receptor antagonists” (J Med Chem, 1991).

Assays:
Assay type in all cases: functional
Conditions in all cases: sc
[1] = tested on: Mus musculus; test: Dose to antagonise, when given subcutaneously to mice (in vivo) using methyl phenidate antagonism test
Method in brief: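 Male NMRI mice (18–25 g) got test compound sc 2 h before methyl phenidate (222 μmol/kg sc). Mice were placed in pairs on corrugated cardboard in gnawing cages. Gnawing was judged 1 h later by inspecting the cardboard. Six to nine pairs per dose.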

[2] = tested on: Rattus norvegicus; test: Dose to antagonise, when given subcutaneously to 6-OH-DA-lesioned rats, using SK & F 38393 antagonism test.(in vivo)
Method in brief: (§1)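 Unilateral 6-OHDA-lesioned rats, tested 2–9 months after lesioning once stable contralateral circling was seen. Agonist was pergolide (0.05 μmol/kg sc) or SK&F 38393 (4.3 μmol/kg sc), given 2 h after the test compound. Inhibition was calculated as percent of each rat's own control circling response. Four to eight rats per dose.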

[3] = tested on: Rattus norvegicus; test: Dose to antagonise, when given subcutaneously to 6-OH-DA-lesioned rats, using pergolide antagonism test.(in vivo); method in brief: as §1
[4] = tested on: Rattus norvegicus; test: Dose to antagonise, when given subcutaneously to rats (in vivo) using catalepsy test, maximum effect 1-6h.
Method in brief: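 Male Wistar rats (170–270 g) were scored hourly 1–6 h after dosing on a vertical wire grid. Catalepsy counted as present after at least 15-s immobility. The maximum effect over 1–6 h was taken. Eight to twelve animals per dose.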

[5] = tested on: Rattus norvegicus; test: Dose to antagonise, when given subcutaneously to rats (in vivo) using flexor reflex St 587 antagonism test.
[6] = tested on: Rattus norvegicus; test: Dose to antagonise, when given subcutaneously to rats (in vivo) using inhibition of locomotor motility test
Method in brief: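 Locomotor activity of male Wistar rats was measured in photocell cages 2 h after test compound or saline. Four to eight animals per dose.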

[7] = tested on: Rattus norvegicus; test: Dose to antagonise, when given subcutaneously to rats (in vivo) using quipazine antagonism test.
Method in brief: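 Rats got test compound 2 h before quipazine (15 μmol/kg sc). Each rat was observed singly in a perspex box, and head twitches were counted 30–40 min after quipazine. Inhibition was expressed as percent of a parallel control group. Four to eight rats per dose.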

SMILES: CN1CCN([C@H]2Cc3ccccc3Sc3ccc(Cl)cc32)CC1
- ED50 [1]: 0.2 µmol/kg
- ED50 [2]: 0.85 µmol/kg
- ED50 [3]: 0.017 µmol/kg
- ED50 [4]: 0.65 µmol/kg
- ED50 [5]: 0.26 µmol/kg
- ED50 [6]: 0.12 µmol/kg
- ED50 [7]: 0.02 µmol/kg

SMILES: CN1CCN([C@@H]2Cc3ccccc3Sc3ccc(Cl)cc32)CC1
- ED50 [1]: 3.8 µmol/kg
- ED50 [2]: 1.9 µmol/kg
- ED50 [3]: 0.31 µmol/kg
- ED50 [4]: 24 µmol/kg
- ED50 [5]: 0.095 µmol/kg
- ED50 [6]: 0.46 µmol/kg
- ED50 [7]: 0.012 µmol/kg

SMILES: CN1CCN(C2Cc3ccccc3Sc3ccc(Cl)cc32)CC1 (stereo unspecified) [CLOROTEPINE]
- ED50 [1]: 0.19 µmol/kg
- ED50 [2]: 0.25 µmol/kg
- ED50 [3]: 0.033 µmol/kg
- ED50 [4]: 1.3 µmol/kg
- ED50 [5]: 0.064 µmol/kg
- ED50 [6]: 0.18 µmol/kg
- ED50 [7]: 0.019 µmol/kg
